Usually IC50 stands for the concentration needed to halve the response being measured.

The target of test [1] is Acetylcholinesterase (Electrophorus electricus, UniProt O42275). Nature of the test: Inhibition of electric eel AChE using acetylthiocholine chloride as substrate after 15 mins by Ellman's method. (In general: Ellman's reagent forms a yellow product with free thiols.)
Test [2] can be described thus: Selectivity index, ratio of IC50 for equine serum BuChE to IC50 for electric eel AChE.
The target of test [3] is T1, Acetylcholinesterase (Rattus norvegicus, UniProt P37136).
T1 sequence (P37136 whole entry): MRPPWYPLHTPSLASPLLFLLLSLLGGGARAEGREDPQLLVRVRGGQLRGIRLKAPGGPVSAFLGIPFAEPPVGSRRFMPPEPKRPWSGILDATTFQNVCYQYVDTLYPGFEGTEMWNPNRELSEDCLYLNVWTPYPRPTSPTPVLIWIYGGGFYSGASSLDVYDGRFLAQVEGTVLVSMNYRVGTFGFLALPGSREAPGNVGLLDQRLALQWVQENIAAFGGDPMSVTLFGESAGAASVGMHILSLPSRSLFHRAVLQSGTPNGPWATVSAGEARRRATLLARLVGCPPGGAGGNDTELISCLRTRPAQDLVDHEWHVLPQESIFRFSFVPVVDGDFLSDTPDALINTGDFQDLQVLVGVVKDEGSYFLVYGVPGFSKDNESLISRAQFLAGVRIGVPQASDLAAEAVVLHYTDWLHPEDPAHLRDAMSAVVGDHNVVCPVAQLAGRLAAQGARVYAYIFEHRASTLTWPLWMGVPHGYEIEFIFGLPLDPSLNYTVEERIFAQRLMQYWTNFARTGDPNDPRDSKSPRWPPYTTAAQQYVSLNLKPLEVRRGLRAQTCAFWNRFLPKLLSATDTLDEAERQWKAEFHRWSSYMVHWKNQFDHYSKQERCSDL

The species named for another test is Homo sapiens. Nature of the test: Selectivity index, ratio of IC50 for recombinant human MAO-B to IC50 for recombinant human MAO-A.
Another test deals with Cholinesterase (Equus caballus, UniProt P81908). Kind of test: Inhibition of equine serum BuChE using butyrylthiocholine chloride as substrate after 15 mins by Ellman's method. Summed up:
(§1)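 Ellman assay. Equine serum or rat serum BuChE pre-incubated with test compound at various concentrations (DMSO <1%) in 0.1 M phosphate buffer pH 8.0 for 15 min at 37°C. DTNB (0.2%) added, absorbance read at 412 nm. Inhibition % = (1−Ai/Ac)×100. IC50 is the mean of three independent experiments, each run in triplicate.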

For test [4], the target named is T2, Amine oxidase [flavin-containing] A (Homo sapiens, UniProt P21397).
T2 sequence (P21397 whole entry): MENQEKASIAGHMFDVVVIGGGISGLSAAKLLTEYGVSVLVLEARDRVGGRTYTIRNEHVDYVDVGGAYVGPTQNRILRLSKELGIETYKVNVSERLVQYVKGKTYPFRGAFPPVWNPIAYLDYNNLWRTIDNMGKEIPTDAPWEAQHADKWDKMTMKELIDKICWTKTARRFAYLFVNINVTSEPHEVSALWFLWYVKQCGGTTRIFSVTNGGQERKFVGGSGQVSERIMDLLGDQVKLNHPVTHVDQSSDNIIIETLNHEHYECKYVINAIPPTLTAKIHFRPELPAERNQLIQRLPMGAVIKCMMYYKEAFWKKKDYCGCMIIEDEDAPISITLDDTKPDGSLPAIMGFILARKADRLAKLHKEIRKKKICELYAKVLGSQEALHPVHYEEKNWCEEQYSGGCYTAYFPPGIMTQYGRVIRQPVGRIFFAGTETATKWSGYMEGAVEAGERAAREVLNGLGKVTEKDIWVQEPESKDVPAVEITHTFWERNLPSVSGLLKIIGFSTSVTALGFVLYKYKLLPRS
Nature of the test: Inhibition of recombinant human MAO-A expressed in baculovirus infected BTI insect cells using kynuramine as substrate after 30 mins by fluorescence assay.

For test [5], the target named is T3, Amine oxidase [flavin-containing] B (Homo sapiens, UniProt P27338).
T3 sequence (P27338 whole entry): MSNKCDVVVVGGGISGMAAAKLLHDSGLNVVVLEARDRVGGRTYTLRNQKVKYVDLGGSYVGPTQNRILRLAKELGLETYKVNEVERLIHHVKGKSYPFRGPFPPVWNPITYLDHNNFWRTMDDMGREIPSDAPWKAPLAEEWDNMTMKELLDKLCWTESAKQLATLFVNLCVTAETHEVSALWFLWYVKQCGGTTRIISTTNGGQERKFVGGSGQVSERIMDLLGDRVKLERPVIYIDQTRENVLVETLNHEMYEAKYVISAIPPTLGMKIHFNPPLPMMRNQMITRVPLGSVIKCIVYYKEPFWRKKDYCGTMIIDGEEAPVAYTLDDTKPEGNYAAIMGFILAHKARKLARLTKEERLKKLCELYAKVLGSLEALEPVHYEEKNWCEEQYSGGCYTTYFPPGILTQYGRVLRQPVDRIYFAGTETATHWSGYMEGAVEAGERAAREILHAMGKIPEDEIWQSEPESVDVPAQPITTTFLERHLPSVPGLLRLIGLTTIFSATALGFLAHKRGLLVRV
Nature of the test: biochemical. The format is cell-based.

The nature of test [6]: Inhibition of rat serum BuChE using butyrylthiocholine chloride as substrate after 15 mins by Ellman's method. The method in brief: as §1
For another test, the species on record is Rattus norvegicus. Kind of test: Selectivity index, ratio of IC50 for rat serum BuChE to IC50 for 5% rat cortex homogenate AChE.

Acetylcholinesterase (Electrophorus electricus, UniProt O42275), sequence (O42275 whole entry): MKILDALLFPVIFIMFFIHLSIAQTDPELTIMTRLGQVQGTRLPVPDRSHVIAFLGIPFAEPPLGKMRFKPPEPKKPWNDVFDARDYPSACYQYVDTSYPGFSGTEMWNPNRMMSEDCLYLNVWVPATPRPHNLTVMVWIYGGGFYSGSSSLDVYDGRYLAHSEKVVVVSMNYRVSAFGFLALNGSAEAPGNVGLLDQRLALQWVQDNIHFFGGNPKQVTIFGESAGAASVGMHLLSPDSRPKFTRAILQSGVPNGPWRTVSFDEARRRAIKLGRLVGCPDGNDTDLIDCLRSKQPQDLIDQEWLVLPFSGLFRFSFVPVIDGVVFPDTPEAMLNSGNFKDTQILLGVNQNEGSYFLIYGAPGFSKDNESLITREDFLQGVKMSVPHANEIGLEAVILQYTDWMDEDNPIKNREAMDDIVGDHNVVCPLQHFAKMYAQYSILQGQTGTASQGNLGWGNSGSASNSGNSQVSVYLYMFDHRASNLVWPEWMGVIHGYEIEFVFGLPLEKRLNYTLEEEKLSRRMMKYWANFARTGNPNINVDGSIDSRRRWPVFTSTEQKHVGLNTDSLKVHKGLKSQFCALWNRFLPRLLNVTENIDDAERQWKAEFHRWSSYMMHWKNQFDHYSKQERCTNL
Cholinesterase, sequence (P81908 whole entry): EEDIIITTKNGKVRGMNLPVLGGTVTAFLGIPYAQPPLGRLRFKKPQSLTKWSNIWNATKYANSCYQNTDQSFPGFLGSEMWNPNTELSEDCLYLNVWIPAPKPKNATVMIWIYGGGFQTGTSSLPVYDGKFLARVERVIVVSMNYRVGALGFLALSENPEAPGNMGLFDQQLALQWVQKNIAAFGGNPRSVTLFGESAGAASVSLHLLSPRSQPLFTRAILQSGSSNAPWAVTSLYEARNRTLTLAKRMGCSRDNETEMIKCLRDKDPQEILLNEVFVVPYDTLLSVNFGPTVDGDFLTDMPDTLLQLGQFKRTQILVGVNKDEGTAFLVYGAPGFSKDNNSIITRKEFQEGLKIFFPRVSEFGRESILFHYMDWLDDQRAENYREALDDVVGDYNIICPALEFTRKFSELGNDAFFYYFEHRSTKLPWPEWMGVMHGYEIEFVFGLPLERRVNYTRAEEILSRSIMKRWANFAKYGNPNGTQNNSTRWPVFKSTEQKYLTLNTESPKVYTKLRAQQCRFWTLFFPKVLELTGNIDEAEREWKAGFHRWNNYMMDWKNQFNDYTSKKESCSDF

Regarding `O=C1CCc2ccc(OCCCCN3CCN(Cc4ccccc4)CC3)cc2N1`, the IC50 against Acetylcholinesterase [1] amounted to 6 µM; at Acetylcholinesterase [3], 13.7 µM; against Cholinesterase, 10.7 µM; in [4], 7.4 µM; in test [5], 9.4 µM; in [6], 31.6 µM. Moreover, the Ratio IC50 in [2] was 1.8; in the test filed under Homo sapiens it was 1.3; in the test listed under Rattus norvegicus it was 2.3.
For `O=C1CCc2ccc(OCCCCN3CCc4ccccc4C3)cc2N1`, the IC50 at Acetylcholinesterase [1] came out at 10.1 µM; against Acetylcholinesterase [3], 18.2 µM; on Cholinesterase, 3.8 µM; in test [4] it was 4.9 µM; in [5] it was 6.9 µM; in [6], 12.4 µM. Besides, the Ratio IC50 in test [2] stood at 0.4; in the test listed under Homo sapiens it was 1.4; in the test listed under Rattus norvegicus, 0.7.
For `O=C1CCc2ccc(OCCCN3CCN(Cc4ccccc4)CC3)cc2N1`, the IC50 is 1.3 µM on Acetylcholinesterase [1]; 12.6 µM against Acetylcholinesterase [3]; 19.4 µM at Cholinesterase; 6.6 µM in [4]; 21.8 µM in test [5]; 34.2 µM in test [6]. For the same molecule, the Ratio IC50 stood at 14.9 in [2], 3.3 in the test listed under Homo sapiens and 2.7 in the test filed under Rattus norvegicus.
On to `O=C1CCc2ccc(OCCCCCCN3CCN(c4ccccn4)CC3)cc2N1`, for which the IC50 at Acetylcholinesterase [1] amounted to 19.1 µM; at Acetylcholinesterase [3], 34.1 µM; against Cholinesterase it was 4.1 µM; in test [4], 5.6 µM; in test [5], 11.3 µM; in [6], 48.2 µM. In addition, the Ratio IC50 stood at 0.2 in test [2], 2 in the test filed under Homo sapiens and 1.4 in the test filed under Rattus norvegicus.
Consider `C#CCN(CCCCOc1ccc2c(c1)NC(=O)CC2)Cc1ccccc1`, for which the IC50 on Acetylcholinesterase [1] was 21.4 µM; at Acetylcholinesterase [3] it was 23.3 µM; against Cholinesterase, 19.1 µM; in [4], 9.3 µM; in test [5], 9.1 µM; in test [6] it was 32.1 µM. Moreover, the Ratio IC50 in [2] is 0.9; in the test filed under Homo sapiens, 1; in the test listed under Rattus norvegicus, 1.4.
As for `O=C1CCc2ccc(OCCCCCCN3CCC(N4CCCC4)CC3)cc2N1`, the IC50 is 5.3 µM at Acetylcholinesterase [1]; 12.3 µM against Acetylcholinesterase [3]; 32.7 µM on Cholinesterase; 6.2 µM in test [4]; 18.3 µM in test [5]; 20.2 µM in test [6]. The Ratio IC50 in test [2] turned out to be 6.2; in the test listed under Homo sapiens, 3; in the test filed under Rattus norvegicus, 1.6.
Turning to `CC(C)N1CCN(CCCCCCOc2ccc3c(c2)NC(=O)CC3)CC1`, the IC50 came to 0.76 µM on Acetylcholinesterase [1]; 2.43 µM on Acetylcholinesterase [3]; 2 µM on Cholinesterase; 6.8 µM in [4]; 24.9 µM in test [5]; 1.8 µM in [6]. For the same molecule, the Ratio IC50 in test [2] stood at 2.7; in the test listed under Homo sapiens it was 3.7; in the test listed under Rattus norvegicus, 0.7.
Regarding `O=C1CCc2ccc(OCCCN3CCC(N4CCCC4)CC3)cc2N1`, the IC50 is 5.8 µM against Acetylcholinesterase [1]; 16 µM against Acetylcholinesterase [3]; 39.6 µM against Cholinesterase; 9.6 µM in test [4]; 19.2 µM in test [5]; 21.5 µM in test [6]. The Ratio IC50 in test [2] amounted to 6.9; in the test filed under Homo sapiens, 2; in the test listed under Rattus norvegicus, 1.3.
In the case of `O=C1CCc2ccc(OCCCN3CCN(c4ccccn4)CC3)cc2N1`, the IC50 against Acetylcholinesterase [1] is 9.6 µM; on Acetylcholinesterase [3], 20 µM; at Cholinesterase, 14.4 µM; in test [4], 1.1 µM; in test [5], 18 µM; in test [6], 39 µM. Also, the Ratio IC50 in [2] was 1.5; in the test listed under Homo sapiens it was 17.1; in the test listed under Rattus norvegicus, 2.
Take `O=C1CCc2ccc(OCCCCCCN3CCCCC3)cc2N1`: the IC50 at Acetylcholinesterase [1] amounted to 17.8 µM; against Acetylcholinesterase [3] it was 6 µM; against Cholinesterase it was 14.1 µM; in [4], 9.4 µM; in [5] it was 31.7 µM; in test [6] it was 27.2 µM. Also, the Ratio IC50 was 0.8 in test [2], 3.4 in the test filed under Homo sapiens and 4.5 in the test filed under Rattus norvegicus.
`COc1cc2c(cc1OC)C(=O)C(CC1CCN(Cc3ccccc3)CC1)C2` (stereo not given) [DONEPEZIL]: the IC50 in test [6] amounted to 4.42 µM.
For the molecule `O=C1CCc2ccc(OCCCCCN3CCc4ccccc4C3)cc2N1`, the IC50 is 9.1 µM against Acetylcholinesterase [1]; 7.8 µM at Acetylcholinesterase [3]; 0.9 µM at Cholinesterase; 4.6 µM in test [4]; 5.9 µM in test [5]; 11.2 µM in [6]. Further, the Ratio IC50 in [2] stood at 0.1; in the test listed under Homo sapiens, 1.3; in the test listed under Rattus norvegicus, 1.4.
Consider `O=C1CCc2ccc(OCCCCCN3CCN(c4ccccn4)CC3)cc2N1`, for which the half-inhibitory concentration (IC50) against Acetylcholinesterase [1] worked out at 15.6 µM; against Acetylcholinesterase [3] it was 28.4 µM; at Cholinesterase it was 6.2 µM; in test [4], 13 µM; in [5], 20.3 µM; in test [6], 44.6 µM. Moreover, the Ratio IC50 in test [2] amounted to 0.4; in the test listed under Homo sapiens, 1.6; in the test listed under Rattus norvegicus, 1.6.
With `O=C1CCc2ccc(OCCCCN3CCCCC3)cc2N1`, the IC50 on Acetylcholinesterase [1] stood at 11.8 µM; against Acetylcholinesterase [3], 11.6 µM; at Cholinesterase, 15.7 µM; in test [4], 9.5 µM; in test [5] it was 6.4 µM; in test [6] it was 22.8 µM. Besides, the results for the Ratio IC50 (in [2]; in the test listed under Homo sapiens; in the test filed under Rattus norvegicus) were 1.3, 0.7 and 2, respectively.
On to `O=C1CCc2ccc(OCCCCCN3CCN(Cc4ccccc4)CC3)cc2N1`, for which the IC50 against Acetylcholinesterase [1] is 10 µM; against Acetylcholinesterase [3] it was 15.7 µM; on Cholinesterase, 12.7 µM; in test [4], 2.4 µM; in test [5], 6.5 µM; in test [6] it was 29.6 µM. Besides, the Ratio IC50 in test [2] came to 1.3; in the test filed under Homo sapiens, 2.7; in the test listed under Rattus norvegicus it was 1.9.
Consider `C#CCN(CCCOc1ccc2c(c1)NC(=O)CC2)Cc1ccccc1`, for which the IC50 against Acetylcholinesterase [1] came to 23.5 µM; against Acetylcholinesterase [3] it was 26 µM; against Cholinesterase, 29.5 µM; in test [4], 9 µM; in test [5], 7.3 µM; in [6], 30.3 µM. Besides, the Ratio IC50 came out at 1.3 in test [2], 0.8 in the test filed under Homo sapiens and 1.2 in the test listed under Rattus norvegicus.
Regarding `CCN(CC)CCCCCOc1ccc2c(c1)NC(=O)CC2`, the IC50 was 8.2 µM against Acetylcholinesterase [1]; 34.1 µM at Acetylcholinesterase [3]; 21.9 µM against Cholinesterase; 11.4 µM in [4]; 8.5 µM in test [5]; 14.7 µM in test [6]. Also, the Ratio IC50 was 2.7 in [2], 0.7 in the test listed under Homo sapiens and 0.4 in the test filed under Rattus norvegicus.

Values taken from ChEMBL document CHEMBL4033676, “Design, synthesis and biological evaluation of 3,4-dihydro-2(1H)-quinoline-O-alkylamine derivatives as new multipotent cholinesterase/monoamine oxidase inhibitors for the treatment of Alzheimer's disease” (Bioorg Med Chem, 2017).
